Legend:
[1] = Half life in Wistar Han rat at 0.5 mg/kg, iv or 0.5 mg/kg, po; assay type: ADME, organism-based; conditions: in vivo
Procedure, shortened: (§1)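 Male Wistar Han rats given 0.5 mg/kg intravenously and 0.5 mg/kg orally, both as solutions in DMSO/PEG400/H2O. Plasma clearance, volume of distribution, half-life and oral bioavailability determined. Unbound parameters correct for plasma protein binding.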

[2] = Total Plasma clearance in Wistar Han rat at 0.5 mg/kg, iv or 0.5 mg/kg, po; assay type: ADME, organism-based; procedure, shortened: as §1
[3] = target: T1, Mitogen-activated protein kinase kinase kinase kinase 1 (Homo sapiens, UniProt Q92918); test: Inhibition of HPK1 in human PBMC assessed as unbound concentration required for inhibition of SLP76 phosphorylation by ELISA corrected to binding to 10% FBS
Procedure, shortened: (§2)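 Target-engagement assay in human peripheral blood mononuclear cells with ELISA readout of SLP76 phosphorylation. Total-cell IC50 reported. Unbound IC50 obtained by correcting for compound binding to the 10% FBS present in the assay medium.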
Target sequence in this assay (Q92918 whole entry, looked up): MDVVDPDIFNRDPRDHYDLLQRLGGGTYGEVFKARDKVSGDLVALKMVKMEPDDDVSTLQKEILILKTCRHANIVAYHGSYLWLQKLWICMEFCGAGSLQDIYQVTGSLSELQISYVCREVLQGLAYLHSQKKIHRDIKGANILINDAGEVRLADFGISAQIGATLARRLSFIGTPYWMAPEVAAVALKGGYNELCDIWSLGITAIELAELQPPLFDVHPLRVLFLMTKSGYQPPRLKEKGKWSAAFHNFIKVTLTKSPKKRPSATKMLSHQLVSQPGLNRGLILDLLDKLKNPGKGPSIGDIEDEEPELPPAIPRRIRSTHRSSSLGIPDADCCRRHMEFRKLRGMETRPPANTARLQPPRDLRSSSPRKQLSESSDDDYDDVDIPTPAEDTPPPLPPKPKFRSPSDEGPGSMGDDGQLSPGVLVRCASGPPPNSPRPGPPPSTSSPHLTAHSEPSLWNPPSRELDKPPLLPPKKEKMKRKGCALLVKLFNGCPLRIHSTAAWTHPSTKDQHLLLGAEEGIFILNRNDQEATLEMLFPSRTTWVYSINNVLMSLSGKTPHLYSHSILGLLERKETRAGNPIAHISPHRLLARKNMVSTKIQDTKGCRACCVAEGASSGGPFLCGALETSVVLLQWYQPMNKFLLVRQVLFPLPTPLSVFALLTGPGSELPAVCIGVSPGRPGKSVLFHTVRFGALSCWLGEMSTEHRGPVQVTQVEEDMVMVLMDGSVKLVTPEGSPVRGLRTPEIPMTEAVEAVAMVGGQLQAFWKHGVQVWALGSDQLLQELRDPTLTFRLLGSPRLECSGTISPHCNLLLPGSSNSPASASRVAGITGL

[4] = target: T1, Mitogen-activated protein kinase kinase kinase kinase 1; test: Inhibition of HPK1 in human PBMC assessed as inhibition of SLP76 phosphorylation by ELISA; procedure, shortened: as §2
Target sequence in this assay (Q92918 whole entry): as the sequence (Q92918 whole entry, looked up) above

[5] = Oral bioavailability in Wistar Han rat at 0.5 mg/kg; assay type: ADME, organism-based; conditions: in vivo; procedure, shortened: as §1
[6] = Volume of distribution in Wistar Han rat at 0.5 mg/kg, iv or 0.5 mg/kg, po; assay type: ADME, organism-based; conditions: in vivo; procedure, shortened: as §1
[7] = target: T1, Mitogen-activated protein kinase kinase kinase kinase 1; test: Displacement of Tracer 222 from N-terminal GST-tagged human recombinant HPK1 (1 to 346 residues ) expressed in baculovirus-infected Sf9 cells incubated for 1 hr by HTRF lanthascreen binding assay
Procedure, shortened: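 Binding (tracer-displacement) format run with tracer at a concentration approximately equal to its Kd; IC50 derived from displacement.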
Target sequence in this assay (Q92918 whole entry): as the sequence (Q92918 whole entry, looked up) above

[8] = organism: Homo sapiens; test: Selectivity ratio of IC50 for JAK2 (unknown origin) by ATP competitive binding assay to IC50 for N-terminal GST-tagged human recombinant HPK1 (1 to 346 residues ) expressed in baculovirus-infected Sf9 cells by HTRF lanthascreen binding assay
Procedure, shortened: (§3)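 Ratio of off-target kinase IC50 (JAK1, JAK2 or CDK2) to HPK1 IC50. The off-target kinase assays were run at ATP approximately equal to Km(ATP). HPK1 IC50 came from the tracer-displacement assay with tracer at approximately Kd(tracer).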

[9] = organism: Homo sapiens; test: Selectivity ratio of IC50 for JAK1 (unknown origin) by ATP competitive binding assay to IC50 for N-terminal GST-tagged human recombinant HPK1 (1 to 346 residues ) expressed in baculovirus-infected Sf9 cells by HTRF lanthascreen binding assay; procedure, shortened: as §3
[10] = Unbound clearance in Wistar Han rat at 0.5 mg/kg, iv or 0.5 mg/kg, po; assay type: ADME, organism-based; conditions: in vivo; procedure, shortened: as §1
[11] = organism: Homo sapiens; test: Selectivity ratio of IC50 for CDK2 (unknown origin) by ATP competitive binding assay to IC50 for N-terminal GST-tagged human recombinant HPK1 (1 to 346 residues ) expressed in baculovirus-infected Sf9 cells by HTRF lanthascreen binding assay; procedure, shortened: as §3
[12] = Apparent permeability of compound in dog MDCKII cells; assay type: ADME, cell-based, Canis lupus familiaris, MDCK-II; conditions: MDCK
[13] = Total Plasma clearance in Wistar Han rat at 0.1 mg/kg, iv; assay type: ADME, organism-based
Procedure, shortened: (§4)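 Male Wistar Han rats dosed intravenously at 0.1 mg/kg, given as a solution in DMSO/PEG400/H2O. Plasma PK parameters derived: total plasma clearance, volume of distribution, mean residence time and half-life. Unbound clearance accounts for plasma protein binding.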

[14] = Volume of distribution in Wistar Han rat at 0.1 mg/kg, iv; assay type: ADME, organism-based; conditions: in vivo; procedure, shortened: as §4
[15] = Mean residence time in Wistar Han rat at 2 mg/kg, iv; assay type: ADME, organism-based; conditions: in vivo
Procedure, shortened: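 Male Wistar Han rats received a single intravenous dose of 2 mg/kg, formulated as a solution in 30% captisol/70% water. Mean residence time derived from plasma concentration–time data.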

[16] = Mean residence time in Wistar Han rat at 0.1 mg/kg, iv; assay type: ADME, organism-based; conditions: in vivo; procedure, shortened: as §4
[17] = Unbound volume of distribution in Wistar Han rat at 0.5 mg/kg, iv or 0.5 mg/kg, po; assay type: ADME, organism-based; conditions: in vivo; procedure, shortened: as §1
[18] = Half life in Wistar Han rat at 0.1 mg/kg, iv; assay type: ADME, organism-based; conditions: in vivo; procedure, shortened: as §4
[19] = Unbound clearance in Wistar Han rat at 0.1 mg/kg, iv; assay type: ADME, organism-based; conditions: in vivo; procedure, shortened: as §4

| SMILES | IC50 [4] | IC50 [7] | Ratio IC50 [8] | Ratio IC50 [9] | Ratio IC50 [11] | Papp [12] | clearance [13] | Vd [14] | further results |
| --- | --- | --- | --- | --- | --- | --- | --- | --- | --- |
| COc1cccc(F)c1-c1cc2c(cn1)cnn2-c1cccc(N2C[C@@H]3C[C@H]2CN3C)n1 | 4300 nM | 1.9 nM | 599 | 5190 | 61 | 34 ×10⁻⁶ cm/s | – | – | half-life [1]: 1.8 h; clearance [2]: 4.2 mL/min/kg; fIC50 [3]: 1.1 µM; bioavailability [5]: > 100%; Vd [6]: 0.5 L/kg; CL free [10]: 2962 mL/min/kg |
| COc1ccncc1-c1ccc2cnn(-c3ccnc(N4CCOCC4)c3)c2c1 | – | 2200 nM | 4 | 4 | – | – | 31 mL/min/kg | 2.1 L/kg | MRT [15]: 1.2 h |
| C[C@@H]1CN(c2cc(-n3ncc4ccc(-c5cnn6c5OCCC6)cc43)ccn2)C[C@H](C)N1C | – | 1460 nM | 7 | 7 | – | – | 8.7 mL/min/kg | 1.4 L/kg | MRT [16]: 2.6 h |
| COc1cccc(F)c1-c1cc2c(cn1)cnn2-c1cccc(N2CC3CCC(C2)N3C)n1 | 4000 nM | 1.1 nM | 1450 | 8960 | 61 | 26 ×10⁻⁶ cm/s | – | – | half-life [1]: 2.1 h; clearance [2]: 19 mL/min/kg; fIC50 [3]: 0.3 µM; Vdu [17]: 143 L/kg; bioavailability [5]: 67%; Vd [6]: 2.3 L/kg; CL free [10]: 1197 mL/min/kg |
| CN1CCN(c2cc(-c3n[nH]c4ccc(-c5cnn6c5CCC6)cc34)ccn2)CC1 | – | 9.1 nM | 1110 | 205 | – | – | 117 mL/min/kg | 7.1 L/kg | MRT [16]: 1 h |
| CCOc1cccc(F)c1-c1cc2c(cn1)cnn2-c1ccc(N2CCN(C)CC2)cc1 | – | 557 nM | 18 | 18 | 18 | – | – | – | – |
| COc1cccc(F)c1-c1cc2c(cn1)cnn2-c1ccc(N2CCN(C)CC2)cc1 | – | 89 nM | 112 | 112 | 112 | – | – | – | – |
| CNC(=O)N1CCN(c2cccc(-n3ncc4cnc(-c5c(F)cccc5OC)cc43)n2)CC1 | – | 11 nM | 32 | 311 | 30 | – | – | – | – |
| Cc1cccc(F)c1-c1cc2c(cnn2-c2ccc(N3CCN(C)CC3)cc2)cc1C#N | > 10000 nM | 28 nM | – | 357 | 357 | < 8 ×10⁻⁶ cm/s | 151 mL/min/kg | 18 L/kg | half-life [18]: 2.2 h |
| COc1cccc(F)c1-c1cc2c(cn1)cnn2-c1cccc(N2CC[C@H](N(C)C)C2)n1 | > 10000 nM | 1.2 nM | 393 | 3070 | 281 | 30 ×10⁻⁶ cm/s | 4.8 mL/min/kg | 0.3 L/kg | half-life [18]: 1.2 h |
| COc1cccc(F)c1-c1cc2c(cn1)cnn2-c1ccc(N2CCN(C)CC2)cn1 | – | 31 nM | 61 | 95 | 77 | – | – | – | – |
| COc1cccc(F)c1-c1cc2c(cn1)cnn2-c1ccnc(N2CCN(C)CC2)n1 | – | 6.7 nM | 125 | 1480 | 10 | – | – | – | – |
| COc1cccc(F)c1-c1cc2c(cn1)cnn2-c1cccc(N2CCN(C)CC2)n1 | 8000 nM | 2.6 nM | 135 | 751 | 44 | 28 ×10⁻⁶ cm/s | 9.4 mL/min/kg | 1.1 L/kg | fIC50 [3]: 0.6 µM; half-life [18]: 2.3 h; CL free [19]: 2171 mL/min/kg |
| CN1CCN(c2cc(-c3n[nH]c4cnc(-c5cnn6c5CCC6)cc34)ccn2)CC1 | – | 15 nM | 32 | 45 | – | – | 130 mL/min/kg | 15 L/kg | MRT [16]: 1.9 h |
| COc1cccc(F)c1-c1cc2c(cn1)cnn2-c1cc(Cl)cc(N2CCN(C)CC2)n1 | – | 1.8 nM | 134 | 347 | 597 | – | – | – | – |
| COc1cccc(F)c1-c1cc2c(cnn2-c2cccc(N3CCN(C)CC3)n2)cc1C#N | > 10000 nM | 2 nM | 130 | 1320 | 115 | < 14 ×10⁻⁶ cm/s | 12 mL/min/kg | 2.3 L/kg | half-life [18]: 3.1 h; CL free [19]: 19913 mL/min/kg |
| COc1cccc(F)c1-c1cc2c(cn1)cnn2-c1cccc(N2CC3(CCCNC3)C2)n1 | – | 13 nM | 177 | 792 | 45 | – | – | – | – |
| CNC1CCc2c1ccc(F)c2-c1cc2c(cn1)cnn2-c1ccc(N2CCN(C)CC2)cc1 (racemic) | – | 193 nM | 52 | 52 | 52 | – | – | – | – |
